Test results published in ChEMBL document CHEMBL4038333, “Nonacidic Farnesoid X Receptor Modulators” (J Med Chem, 2017).
pEC50, pKd: −log10 of the molar value. Calls of active or inactive are those of the source. The calls are words filed in the database; no cut-off is given here.

Legend:
[1] = Metabolic stability in human HepG2 cells assessed as compound remaining after 24 hrs by HPLC analysis; type: ADME, cell-based; details: read-out: Stability
[2] = target: Peroxisome proliferator-activated receptor gamma (Homo sapiens) (UniProt P37231); assay: Transactivation of GAL4-tagged human PPARgamma ligand binding domain expressed in HEK293T cells at 1 uM after 12 to 14 hrs by dual-glo luciferase reporter gene assay; type: cell-based; details: HEK-293T
Summary of the method: (§1)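 Run as a selectivity screen against each listed receptor (14 nuclear receptors plus TGR5), in both agonist and antagonist modes. Test concentration was 1 µM, with n = 3.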

[3] = target: Retinoic acid receptor gamma (Homo sapiens) (UniProt P13631); assay: Transactivation of GAL4-tagged human RARgamma isoform 1 ligand binding domain (179 to 454 residues) expressed in HEK293T cells at 1 uM after 12 to 14 hrs by dual-glo luciferase reporter gene assay; type: cell-based; details: HEK-293T; summary of the method: as §1
[4] = target: Nuclear receptor subfamily 1 group I member 2 (Homo sapiens, UniProt O75469); assay: Antagonist activity at GAL4-tagged human PXR isoform 1 ligand binding domain (138 to 434 residues) expressed in HEK293T cells at 1 uM after 12 to 14 hrs by dual-glo luciferase reporter gene assay; type: cell-based; details: hek-293t; summary of the method: as §1
[5] = target: T1, Bile acid receptor (Homo sapiens) (UniProt Q96RI1); assay: Modulation of FXR in human HepG2 cells assessed as induction of SHP mRNA expression at 10 nM by qRT-PCR analysis; type: cell-based
T1 sequence (whole entry): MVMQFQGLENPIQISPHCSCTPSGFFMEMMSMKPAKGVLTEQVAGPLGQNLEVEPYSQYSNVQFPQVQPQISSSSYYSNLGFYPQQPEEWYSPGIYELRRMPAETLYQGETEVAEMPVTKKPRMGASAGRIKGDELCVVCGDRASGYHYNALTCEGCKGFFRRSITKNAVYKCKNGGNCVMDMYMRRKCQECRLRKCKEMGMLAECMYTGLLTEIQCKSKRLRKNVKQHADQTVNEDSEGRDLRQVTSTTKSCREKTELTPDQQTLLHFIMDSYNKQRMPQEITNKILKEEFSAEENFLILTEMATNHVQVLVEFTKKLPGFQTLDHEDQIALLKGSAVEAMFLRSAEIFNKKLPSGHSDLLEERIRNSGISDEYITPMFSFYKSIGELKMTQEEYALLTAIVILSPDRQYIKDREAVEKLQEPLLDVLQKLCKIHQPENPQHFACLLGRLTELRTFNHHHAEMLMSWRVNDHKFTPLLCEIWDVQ
Summary of the method: (§2)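 HepG2 hepatocarcinoma cells were incubated with the compound at 10 nM. FXR target-gene mRNA was quantified by qRT-PCR (n = 3), with significance at p < 0.05, 0.01 and 0.001.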

Bile acid receptor [6] = target: T2, Bile acid receptor (Homo sapiens, UniProt Q96RI1); assay: Binding affinity to FXR (unknown origin) ligand binding domain by ITC assay
T2 sequence (Q96RI1 whole entry): T1 sequence (whole entry)

[7] = target: T1, Bile acid receptor (Homo sapiens); assay: Modulation of FXR in human HepG2 cells assessed as induction of BSEP mRNA expression at 10 nM by qRT-PCR analysis; type: cell-based; summary of the method: as §2
[8] = target: Retinoic acid receptor RXR-beta (Homo sapiens) (UniProt P28702); assay: Antagonist activity at GAL4-tagged human RXRbeta isoform 1 ligand binding domain (294 to 533 residues) expressed in HEK293T cells at 1 uM after 12 to 14 hrs by dual-glo luciferase reporter gene assay; type: cell-based; details: HEK-293T; summary of the method: as §1
[9] = target: T1, Bile acid receptor (Homo sapiens); assay: Modulation of FXR in human HepG2 cells assessed as induction of PPARalpha mRNA expression at 10 nM by qRT-PCR analysis; type: cell-based; summary of the method: as §2
[10] = Lipophilicity, logD of compound at pH 7.4 by LC-MS analysis; type: physicochemical; details: buffer, read-out: logD
[11] = target: T1, Bile acid receptor (Homo sapiens); assay: Modulation of FXR in human HepG2 cells assessed as induction of OSTalpha mRNA expression at 10 nM by qRT-PCR analysis; type: cell-based; summary of the method: as §2
[12] = target: Vitamin D3 receptor (Homo sapiens) (UniProt P11473); assay: Antagonist activity at GAL4-tagged human VDR isoform 1 ligand binding domain (119 to 427 residues) expressed in HEK293T cells at 1 uM after 12 to 14 hrs by dual-glo luciferase reporter gene assay; type: cell-based; details: HEK-293T; summary of the method: as §1
HeLa [13] = assay: Selectivity ratio for human FXR expressed in human HeLa cells co-expressing BSEP over GAL4-tagged human RXRalpha ligand binding domain (225 to 462 residues) expressed in HEK293T cells; type: cell-based
HeLa [14] = assay: Selectivity ratio for human FXR expressed in human HeLa cells co-expressing BSEP over GAL4-tagged human RXRgamma ligand binding domain (229 to 463 residues) expressed in HEK293T cells; type: cell-based
HeLa [15] = assay: Selectivity ratio for human FXR expressed in human HeLa cells co-expressing BSEP over GAL4-tagged human RARalpha1 ligand binding domain (177 to 462 residues) expressed in HEK293T cells; type: cell-based
[16] = target: Retinoic acid receptor RXR-alpha (Homo sapiens) (UniProt P19793); assay: Antagonist activity at GAL4-tagged human RXRalpha ligand binding domain (225 to 462 residues) expressed in HEK293T cells at 1 uM after 12 to 14 hrs by dual-glo luciferase reporter gene assay; type: cell-based; details: HEK-293T; summary of the method: as §1
[17] = target: Oxysterols receptor LXR-beta (Homo sapiens) (UniProt P55055); assay: Antagonist activity at GAL4-tagged human LXRbeta ligand binding domain expressed in HEK293T cells at 1 uM after 12 to 14 hrs by dual-glo luciferase reporter gene assay; type: cell-based; details: HEK-293T; summary of the method: as §1
[18] = target: Peroxisome proliferator-activated receptor delta (Homo sapiens) (UniProt Q03181); assay: Antagonist activity at GAL4-tagged human PPARdelta ligand binding domain expressed in HEK293T cells at 1 uM after 12 to 14 hrs by dual-glo luciferase reporter gene assay; type: cell-based; details: HEK-293T; summary of the method: as §1
HeLa [19] = assay: Selectivity ratio for human FXR expressed in human HeLa cells co-expressing BSEP over GAL4-tagged human RXRbeta isoform 1 ligand binding domain (294 to 533 residues) expressed in HEK293T cells; type: cell-based
HeLa [20] = assay: Selectivity ratio for human FXR expressed in human HeLa cells co-expressing BSEP over GAL4-tagged human PPARalpha ligand binding domain expressed in HEK293T cells; type: cell-based
[21] = target: Retinoic acid receptor RXR-gamma (Homo sapiens) (UniProt P48443); assay: Antagonist activity at GAL4-tagged human RXRgamma ligand binding domain (229 to 463 residues) expressed in HEK293T cells at 1 uM after 12 to 14 hrs by dual-glo luciferase reporter gene assay; type: cell-based; details: HEK-293T; summary of the method: as §1
[22] = target: Retinoic acid receptor beta (Homo sapiens) (UniProt P10826); assay: Transactivation of GAL4-tagged human RARbeta1 ligand binding domain (177 to 455 residues) expressed in HEK293T cells at 1 uM after 12 to 14 hrs by dual-glo luciferase reporter gene assay; type: cell-based; details: HEK-293T; summary of the method: as §1
[23] = target: Retinoic acid receptor RXR-gamma (Homo sapiens) (UniProt P48443); assay: Transactivation of GAL4-tagged human RXRgamma ligand binding domain (229 to 463 residues) expressed in HEK293T cells at 1 uM after 12 to 14 hrs by dual-glo luciferase reporter gene assay; type: cell-based; details: HEK-293T; summary of the method: as §1
Bile acid receptor [24] = target: T2, Bile acid receptor; assay: Transactivation of human FXR expressed in human HeLa cells co-expressing BSEP after 24 hrs by dual-glo luciferase reporter gene assay; type: cell-based; details: read-out: EC50
Summary of the method: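 Full-length reporter system with constitutive expression of hFXR and hRXR. A constitutive Renilla luciferase served for normalization and as a toxicity control. Maximum relative activation was expressed against a reference FXR agonist at 3 µM, set as 100%.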

Sequence of Retinoic acid receptor RXR-gamma (Homo sapiens) (P48443 whole entry, the tested form may be a part): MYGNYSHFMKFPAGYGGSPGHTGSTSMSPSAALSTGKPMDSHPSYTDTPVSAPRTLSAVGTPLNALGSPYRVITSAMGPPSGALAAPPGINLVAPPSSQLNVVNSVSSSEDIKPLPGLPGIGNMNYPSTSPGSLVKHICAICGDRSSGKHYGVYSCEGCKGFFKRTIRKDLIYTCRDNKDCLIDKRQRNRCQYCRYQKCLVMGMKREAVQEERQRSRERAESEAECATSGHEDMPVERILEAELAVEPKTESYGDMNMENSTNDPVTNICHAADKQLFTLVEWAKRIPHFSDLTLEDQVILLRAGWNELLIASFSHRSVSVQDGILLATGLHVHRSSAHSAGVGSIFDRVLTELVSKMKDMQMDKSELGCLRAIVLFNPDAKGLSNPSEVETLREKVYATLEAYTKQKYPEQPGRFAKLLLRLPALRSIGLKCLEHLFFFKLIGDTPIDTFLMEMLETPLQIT
Sequence of Retinoic acid receptor gamma (Homo sapiens) (P13631 whole entry, the tested form may be a part, canonical isoform): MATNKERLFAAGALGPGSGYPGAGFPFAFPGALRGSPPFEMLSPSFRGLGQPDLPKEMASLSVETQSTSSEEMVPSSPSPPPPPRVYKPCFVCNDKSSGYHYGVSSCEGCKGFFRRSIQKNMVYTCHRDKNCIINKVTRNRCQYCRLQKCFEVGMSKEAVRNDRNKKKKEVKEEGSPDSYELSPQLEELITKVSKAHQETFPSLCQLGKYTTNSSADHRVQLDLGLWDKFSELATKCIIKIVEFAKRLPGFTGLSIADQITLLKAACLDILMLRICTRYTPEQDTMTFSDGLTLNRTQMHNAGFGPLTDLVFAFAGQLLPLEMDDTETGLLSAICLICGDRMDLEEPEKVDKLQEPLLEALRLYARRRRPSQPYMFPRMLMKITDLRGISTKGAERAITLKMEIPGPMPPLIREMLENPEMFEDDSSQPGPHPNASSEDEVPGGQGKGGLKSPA
Sequence of Retinoic acid receptor RXR-beta (Homo sapiens) (P28702 whole entry, the tested form may be a part, canonical isoform): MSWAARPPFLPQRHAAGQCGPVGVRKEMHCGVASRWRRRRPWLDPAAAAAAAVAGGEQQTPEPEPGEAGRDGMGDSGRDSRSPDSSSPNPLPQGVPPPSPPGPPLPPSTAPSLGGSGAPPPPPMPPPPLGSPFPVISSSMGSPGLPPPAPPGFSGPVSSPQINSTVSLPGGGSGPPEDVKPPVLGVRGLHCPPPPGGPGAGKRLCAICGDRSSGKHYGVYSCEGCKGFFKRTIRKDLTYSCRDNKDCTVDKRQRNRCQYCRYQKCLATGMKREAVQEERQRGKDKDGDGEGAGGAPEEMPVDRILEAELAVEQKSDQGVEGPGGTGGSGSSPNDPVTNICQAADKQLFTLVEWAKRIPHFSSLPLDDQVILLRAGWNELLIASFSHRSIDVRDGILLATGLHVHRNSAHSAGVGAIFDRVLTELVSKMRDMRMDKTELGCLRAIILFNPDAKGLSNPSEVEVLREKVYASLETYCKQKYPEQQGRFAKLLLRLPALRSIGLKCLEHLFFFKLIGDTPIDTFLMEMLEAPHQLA
Sequence of Retinoic acid receptor beta (Homo sapiens) (P10826 whole entry, the tested form may be a part): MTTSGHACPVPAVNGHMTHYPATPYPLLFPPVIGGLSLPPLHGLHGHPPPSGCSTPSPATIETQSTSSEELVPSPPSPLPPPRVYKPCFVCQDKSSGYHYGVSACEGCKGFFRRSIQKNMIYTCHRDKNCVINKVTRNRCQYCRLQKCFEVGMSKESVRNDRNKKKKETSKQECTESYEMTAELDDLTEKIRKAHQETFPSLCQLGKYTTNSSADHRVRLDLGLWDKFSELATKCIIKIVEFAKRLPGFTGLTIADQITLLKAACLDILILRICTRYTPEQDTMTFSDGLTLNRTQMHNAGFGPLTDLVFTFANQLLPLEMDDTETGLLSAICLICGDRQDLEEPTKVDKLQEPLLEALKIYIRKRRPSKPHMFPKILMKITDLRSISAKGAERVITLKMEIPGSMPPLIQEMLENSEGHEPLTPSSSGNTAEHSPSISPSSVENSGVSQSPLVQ
Sequence of Retinoic acid receptor RXR-alpha (Homo sapiens) (P19793 whole entry, the tested form may be a part): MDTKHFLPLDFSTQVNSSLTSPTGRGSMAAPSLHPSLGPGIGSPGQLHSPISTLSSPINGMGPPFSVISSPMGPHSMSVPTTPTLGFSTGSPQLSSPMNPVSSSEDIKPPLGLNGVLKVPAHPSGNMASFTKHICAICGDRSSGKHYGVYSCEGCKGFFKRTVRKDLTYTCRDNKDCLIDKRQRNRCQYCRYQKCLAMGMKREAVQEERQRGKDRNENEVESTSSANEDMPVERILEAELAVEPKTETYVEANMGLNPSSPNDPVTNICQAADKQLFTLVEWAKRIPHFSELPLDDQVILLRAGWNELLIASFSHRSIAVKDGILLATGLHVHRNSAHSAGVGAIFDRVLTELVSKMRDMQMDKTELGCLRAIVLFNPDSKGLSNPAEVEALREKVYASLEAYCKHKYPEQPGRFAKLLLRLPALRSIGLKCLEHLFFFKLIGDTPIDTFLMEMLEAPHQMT
Sequence of Peroxisome proliferator-activated receptor delta (Homo sapiens) (Q03181 whole entry, the tested form may be a part, canonical isoform): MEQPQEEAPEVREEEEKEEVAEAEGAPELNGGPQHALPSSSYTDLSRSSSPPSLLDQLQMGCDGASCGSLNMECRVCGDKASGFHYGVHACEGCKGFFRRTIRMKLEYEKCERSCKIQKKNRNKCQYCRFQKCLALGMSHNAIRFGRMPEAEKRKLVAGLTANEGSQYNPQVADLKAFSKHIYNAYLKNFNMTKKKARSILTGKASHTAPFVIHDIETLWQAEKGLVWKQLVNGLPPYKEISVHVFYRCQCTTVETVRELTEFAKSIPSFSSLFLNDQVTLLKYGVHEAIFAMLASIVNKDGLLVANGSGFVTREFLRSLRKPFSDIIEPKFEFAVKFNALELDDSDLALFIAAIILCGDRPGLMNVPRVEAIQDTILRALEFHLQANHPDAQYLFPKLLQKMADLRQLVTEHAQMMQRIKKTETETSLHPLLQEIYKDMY
Sequence of Peroxisome proliferator-activated receptor gamma (Homo sapiens) (P37231 whole entry, the tested form may be a part): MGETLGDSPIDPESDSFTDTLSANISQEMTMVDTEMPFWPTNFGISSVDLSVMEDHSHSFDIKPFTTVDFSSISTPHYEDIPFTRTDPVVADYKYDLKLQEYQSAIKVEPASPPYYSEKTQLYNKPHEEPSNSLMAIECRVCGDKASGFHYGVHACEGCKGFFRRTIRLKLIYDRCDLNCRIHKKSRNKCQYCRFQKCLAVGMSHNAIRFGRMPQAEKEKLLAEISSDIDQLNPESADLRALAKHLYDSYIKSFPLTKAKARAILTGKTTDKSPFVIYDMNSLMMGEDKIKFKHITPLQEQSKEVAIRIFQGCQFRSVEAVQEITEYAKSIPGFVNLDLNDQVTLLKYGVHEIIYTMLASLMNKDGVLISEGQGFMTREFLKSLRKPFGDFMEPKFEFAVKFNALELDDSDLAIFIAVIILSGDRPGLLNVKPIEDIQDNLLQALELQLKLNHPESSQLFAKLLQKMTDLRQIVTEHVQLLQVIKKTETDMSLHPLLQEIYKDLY
Sequence of Vitamin D3 receptor (Homo sapiens) (P11473 whole entry, the tested form may be a part, canonical isoform): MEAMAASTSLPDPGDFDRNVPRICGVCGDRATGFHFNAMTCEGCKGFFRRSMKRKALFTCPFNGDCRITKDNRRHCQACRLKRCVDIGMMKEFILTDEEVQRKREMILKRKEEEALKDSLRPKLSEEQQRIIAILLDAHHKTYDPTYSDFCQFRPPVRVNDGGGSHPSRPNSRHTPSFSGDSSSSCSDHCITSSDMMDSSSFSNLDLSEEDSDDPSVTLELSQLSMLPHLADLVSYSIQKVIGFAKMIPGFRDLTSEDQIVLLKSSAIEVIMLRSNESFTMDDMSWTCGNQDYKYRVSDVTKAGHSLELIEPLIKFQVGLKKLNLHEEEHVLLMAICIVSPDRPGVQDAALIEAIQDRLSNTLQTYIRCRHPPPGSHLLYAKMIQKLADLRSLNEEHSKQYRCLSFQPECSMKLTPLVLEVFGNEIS
Sequence of Oxysterols receptor LXR-beta (Homo sapiens) (P55055 whole entry, the tested form may be a part): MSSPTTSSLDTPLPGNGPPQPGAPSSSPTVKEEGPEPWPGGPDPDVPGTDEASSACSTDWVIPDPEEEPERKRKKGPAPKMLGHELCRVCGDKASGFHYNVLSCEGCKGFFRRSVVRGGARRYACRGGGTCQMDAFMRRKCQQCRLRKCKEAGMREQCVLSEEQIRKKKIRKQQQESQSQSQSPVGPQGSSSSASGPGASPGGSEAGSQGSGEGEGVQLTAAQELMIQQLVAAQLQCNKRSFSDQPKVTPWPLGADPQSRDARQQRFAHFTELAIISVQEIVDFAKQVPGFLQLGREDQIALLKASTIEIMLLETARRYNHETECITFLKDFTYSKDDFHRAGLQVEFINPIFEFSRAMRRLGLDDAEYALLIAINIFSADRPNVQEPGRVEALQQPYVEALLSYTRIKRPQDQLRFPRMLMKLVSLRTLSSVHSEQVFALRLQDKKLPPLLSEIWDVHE
Sequence of Nuclear receptor subfamily 1 group I member 2 (O75469 whole entry, the tested form may be a part, canonical isoform): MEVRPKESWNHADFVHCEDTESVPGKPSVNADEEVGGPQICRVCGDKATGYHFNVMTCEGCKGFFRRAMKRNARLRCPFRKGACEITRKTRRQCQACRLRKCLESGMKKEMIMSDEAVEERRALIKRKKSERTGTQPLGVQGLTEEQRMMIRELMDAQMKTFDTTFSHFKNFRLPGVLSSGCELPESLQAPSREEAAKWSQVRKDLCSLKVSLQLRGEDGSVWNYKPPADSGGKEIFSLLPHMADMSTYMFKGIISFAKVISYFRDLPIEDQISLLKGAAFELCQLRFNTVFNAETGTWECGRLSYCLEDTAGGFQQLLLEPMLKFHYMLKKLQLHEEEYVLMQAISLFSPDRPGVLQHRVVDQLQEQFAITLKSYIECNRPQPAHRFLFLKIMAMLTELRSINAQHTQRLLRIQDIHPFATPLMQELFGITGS

remaining at 24 h [1]: 12%
Activity [2]: inactive
Activity [3]: inactive
inhibition (INH) [4]: Not Active
Activity [5]: Active
pKd (Bile acid receptor [6]): 7.43
inhibition [8]: inactive
Activity [9]: Active
logD [10]: 1.69
Activity [11]: Active
inhibition [12]: inactive
inhibition [16]: inactive
inhibition [17]: inactive
inhibition [18]: inactive
inhibition [21]: inactive
Activity [22]: inactive
Activity [23]: inactive
Structure (SMILES): COc1ccc(CNc2c(-c3cc(Cl)ccn3)nc3ccc(Cl)cn23)cc1
Activity [7]: Active
Selectivity ratio (HeLa [13]): 3000
Selectivity ratio (HeLa [14]): 3000
Selectivity ratio (HeLa [15]): 3000
Selectivity ratio (HeLa [19]): 3000
Selectivity ratio (HeLa [20]): 3000
pEC50 (Bile acid receptor [24]): 9.52
